Measurements reported in ChEMBL document CHEMBL2046422, “Structure-activity relationship of nonacidic quinazolinone inhibitors of human microsomal prostaglandin synthase 1 (mPGES 1)” (J Med Chem, 2012).

Tests used:
[1] = molecular target: T1, Prostaglandin E synthase (Homo sapiens) (UniProt O14684); experiment: Inhibition of mPGES-1 in IL1beta and TNFalpha-stimulated human HeLa cells assessed as PGE2 level after 24 hrs by LC-MS/MS analysis; format: cell-based
T1 sequence (whole entry): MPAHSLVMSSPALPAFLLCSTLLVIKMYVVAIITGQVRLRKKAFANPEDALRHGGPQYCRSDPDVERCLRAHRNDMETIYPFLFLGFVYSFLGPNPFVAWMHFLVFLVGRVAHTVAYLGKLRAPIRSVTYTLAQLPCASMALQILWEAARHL
Outline: (§1)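 HeLa cells (2 × 10⁴) were grown 24 h at 37 °C. The medium was then replaced with IL-1β (1 ng/mL) + TNFα (5 ng/mL), or PBS for unstimulated controls, together with compound at 1, 10 or 100 μM, or DMSO, for 24 h at 37 °C. Supernatant PGE₂ was quantified by LC-MS/MS after solid-phase extraction with deuterated standards. Inhibition is percent of DMSO control corrected for unstimulated background, SEM, n ≥ 3.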

[2] = molecular target: T1, Prostaglandin E synthase (Homo sapiens); experiment: Inhibition of mPGES-1 in IL1beta and TNFalpha-stimulated human HeLa cells assessed as PGE2 level at 10 uM after 24 hrs by LC-MS/MS analysis relative to control; format: cell-based; outline: as §1
[3] = molecular target: Prostaglandin G/H synthase 1 (Homo sapiens) (UniProt P23219); experiment: Inhibition of COX1 in human whole blood assessed as residual TXB2 level at 10 uM after 1 hr by LC-MS/MS analysis relative to control
Outline: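 Human venous blood was drawn without additives, and compound was added. Samples clotted at 37 °C for 1 h; negative controls were chilled on ice at once. After 5 min on ice, plasma was separated at 4 °C. It was mixed with H₃PO₄, EDTA, BHT and deuterated internal standards, then put through solid-phase extraction. TXB₂ and PGD₂ were measured by LC-MS/MS, relative to vehicle-treated blood.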

[4] = molecular target: T1, Prostaglandin E synthase (Homo sapiens); experiment: Inhibition of mPGES-1 in IL1beta and TNFalpha-stimulated human HeLa cells assessed as PGE2 level at 1 uM after 24 hrs by LC-MS/MS analysis relative to isolated enzyme
[5] = molecular target: T1, Prostaglandin E synthase (Homo sapiens); experiment: Inhibition of mPGES-1 derived from IL1beta and TNFalpha stimulated human HeLa cells microsomal fraction using PGH2 as substrate at 1 uM preincubated for 30 mins prior to substrate addition measured after 1 min by LC-MS/MS analysis relative to control
Outline: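 Microsomes were pelleted by ultracentrifugation and resuspended in buffer with 2.5 mM GSH; protein was measured by Bradford. PGE₂ was read by LC-MS/MS after solid-phase extraction with deuterated standards; n ≥ 3.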

[6] = molecular target: T2, Prostaglandin E synthase (Mus musculus) (UniProt Q9JM51); experiment: Inhibition of mPGES-1 derived from LPS stimulated mouse NIH3T3 cells microsomal fraction using PGH2 as substrate at 1 uM preincubated for 30 mins prior to substrate addition measured after 1 min by LC-MS/MS analysis relative to control
T2 sequence (whole entry): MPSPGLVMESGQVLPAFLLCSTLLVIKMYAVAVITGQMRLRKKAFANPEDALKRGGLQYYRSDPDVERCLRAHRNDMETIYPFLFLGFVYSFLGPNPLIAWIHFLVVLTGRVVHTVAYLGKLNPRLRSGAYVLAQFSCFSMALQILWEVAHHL

[7] = molecular target: T3, Prostaglandin G/H synthase 1 (Ovis aries) (UniProt P05979); experiment: Inhibition of ovine COX1-mediated PGE2 synthesis using PGH2 as substrate at 1 uM by LC-MS/MS analysis relative to control
T3 sequence (whole entry): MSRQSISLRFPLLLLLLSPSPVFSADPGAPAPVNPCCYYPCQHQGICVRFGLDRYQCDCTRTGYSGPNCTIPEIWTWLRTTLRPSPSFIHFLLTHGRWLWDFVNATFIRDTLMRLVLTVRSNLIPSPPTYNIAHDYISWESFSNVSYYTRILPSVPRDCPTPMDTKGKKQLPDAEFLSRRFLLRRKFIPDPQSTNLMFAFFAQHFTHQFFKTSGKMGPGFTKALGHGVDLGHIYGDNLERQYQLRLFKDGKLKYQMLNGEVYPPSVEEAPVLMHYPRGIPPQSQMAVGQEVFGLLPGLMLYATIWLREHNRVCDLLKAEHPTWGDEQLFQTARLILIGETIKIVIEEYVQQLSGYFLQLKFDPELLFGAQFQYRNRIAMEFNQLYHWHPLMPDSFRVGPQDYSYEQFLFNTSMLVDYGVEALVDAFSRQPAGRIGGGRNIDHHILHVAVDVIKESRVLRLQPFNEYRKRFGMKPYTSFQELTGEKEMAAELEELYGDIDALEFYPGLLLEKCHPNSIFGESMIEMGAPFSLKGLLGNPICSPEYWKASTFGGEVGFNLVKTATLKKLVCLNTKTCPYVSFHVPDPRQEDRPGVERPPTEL
Outline: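 Direct enzyme test with a COX inhibitor screening kit, run per the kit protocol: COX-1 was ovine, COX-2 human recombinant. […] Prostaglandins were quantified by LC-MS/MS after solid-phase extraction. Mean of n ≥ 3.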

HeLa = experiment: Cytotoxicity against IL1beta and TNFalpha-stimulated human HeLa cells at 1 to 10 uM after 24 hrs by WST1 assay; format: cell-based
Outline: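 HeLa cells were seeded at 3 × 10³ per well and grown 24 h at 37 °C. They were then stimulated with IL-1β (1 ng/mL) + TNFα (5 ng/mL) while treated with compound at 1, 10 or 100 μM, or DMSO, for 24 h. WST-1 was added for 90–150 min and absorbance read at 450 nm against 620 nm. Viability is percent of DMSO control, SEM, n ≥ 3.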

Prostaglandin G/H synthase 1 (Homo sapiens), sequence (P23219 whole entry): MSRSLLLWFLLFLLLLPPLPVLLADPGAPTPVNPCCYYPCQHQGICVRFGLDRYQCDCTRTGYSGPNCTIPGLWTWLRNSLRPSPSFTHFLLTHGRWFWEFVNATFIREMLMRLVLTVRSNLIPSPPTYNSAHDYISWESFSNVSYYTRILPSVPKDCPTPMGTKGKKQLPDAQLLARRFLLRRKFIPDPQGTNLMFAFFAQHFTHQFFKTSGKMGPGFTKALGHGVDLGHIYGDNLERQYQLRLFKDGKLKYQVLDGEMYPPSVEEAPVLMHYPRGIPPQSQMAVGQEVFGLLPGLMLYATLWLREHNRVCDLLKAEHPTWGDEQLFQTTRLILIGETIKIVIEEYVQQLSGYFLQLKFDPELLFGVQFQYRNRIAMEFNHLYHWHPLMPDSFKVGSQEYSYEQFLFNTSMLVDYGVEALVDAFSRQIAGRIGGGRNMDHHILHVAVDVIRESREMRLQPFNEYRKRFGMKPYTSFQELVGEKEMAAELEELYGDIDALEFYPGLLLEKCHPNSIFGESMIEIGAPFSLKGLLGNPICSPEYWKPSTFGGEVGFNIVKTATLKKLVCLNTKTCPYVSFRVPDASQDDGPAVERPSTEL

| inhibition [1] | inhibition [2] [%] | Activity [3] [%] | potency shift [4] [%] | inhibition [5] [%] | inhibition [6] [%] | inhibition [7] [%] | SMILES | Activity (HeLa) |
| --- | --- | --- | --- | --- | --- | --- | --- | --- |
| Dose-dependent effect | 97 | 89 | 28 | 71.5 | 4.6 | 20.1 | CCCc1nc2ccc(NC(=O)c3ccccc3Cl)cc2c(=O)n1Cc1ccc(-c2cccc(OC)c2)cc1 | Non-toxic |
| Dose-dependent effect |  | 81.9 |  | 63.1 | 0.9 | < 0 | CCCc1nc2ccc(NC(=O)c3ccccc3C)cc2c(=O)n1Cc1cccc(Cl)c1 | Non-toxic |
| Dose-dependent effect |  | 90.4 |  | 86.3 | -0.8 | < 0 | CCCc1nc2ccc(NC(=O)c3ccccc3Cl)cc2c(=O)n1Cc1cccc(Cl)c1 | Non-toxic |
| Dose-dependent effect |  | 84.4 |  | 75.6 |  | < 0 | CCCc1nc2ccc(NC(=O)c3c(F)cccc3Cl)cc2c(=O)n1Cc1cccc(Cl)c1 | Non-toxic |
| Dose-dependent effect |  | 97.3 |  | 68.8 | 17.1 | 2.6 | CCCc1nc2ccc(NC(=O)c3ccccc3Cl)cc2c(=O)n1Cc1ccc(-c2ccc(Cl)cc2)cc1 | Non-toxic |
| Dose-dependent effect |  | 90 |  | 66.7 | 10.7 | < 0 | CCCc1nc2ccc(NC(=O)c3ccccc3Cl)cc2c(=O)n1Cc1ccc(-c2cccc(Cl)c2)cc1 |  |
| Dose-dependent effect | 70 | 86.4 |  | 74.2 | 20.3 | 8.4 | CCCc1nc2ccc(NC(=O)c3ccccc3Cl)cc2c(=O)n1Cc1ccc(-c2ccccc2)cc1 | Non-toxic |
